Assay: Toxicity liver stage against HepG2, at 10uM
Type: cell-based
Design: test concentration 10 uM, cell line HepG2-A16-CD81EGFP
Conditions: human, HepG2-A16-CD81EGFP cells; read-out: INHIBITION
How it was run: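 Uninfected HepG2-A16-CD81EGFP cells, 3 × 10^3 per well, 1536-well, plated on prespotted compound at 10 μM final, parasite-free screening media added to match infected plates; puromycin 10 μM positive, DMSO 0.5% negative; run in parallel with 48 h PbLuc assay at 37 °C, 5% CO2; viability by CellTiter-Glo luminescence, normalized to controls.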

Row | Structure (SMILES) | cytotoxicity at 10 µM [%]
1 | Cc1cc(=O)[nH]c(=O)n1-c1ccccc1Br | 7.89
2 | CC(O)CN1CCC(CN(C)CC(=O)NC(C)C)CC1 (stereo not given) | -2.32
3 | CN(C)S(=O)(=O)N1CC[C@]2(O)CCN(CCCc3cccnc3)C[C@@H]2C1 | -6.55
4 | Cc1csc(CN2CC[C@H]3C[C@@H](c4nc(C)no4)O[C@@H]3C2)n1 | 3.8
5 | CCNC(=O)N1CCc2ccc(NC(=O)NCC3CC3)cc21 | 3.53
6 | CCn1nc(C)c2ncnc(NCC(=O)N3CCOCC3)c21 | 3.54
7 | CCn1c(CN2CCOC(Cn3cncn3)C2)nc2c(F)cccc21 (stereo not given) | -5.42
8 | CCc1nc(C(=O)N2CCN(C)CC2C)nn1-c1ccccc1Cl (stereo not given) | -2.38
9 | Cc1cc(F)c2c(c1)CCCN2S(=O)(=O)c1ncn(C)c1Cl | 1.99
10 | COc1ccccc1CNc1ncc(-c2cc(C)no2)c(C(C)C)n1 | 8.49
11 | O=C(C1SCCc2sccc21)N1CCN(CC(F)F)CC1 (stereo not given) | -4.5
12 | CN(C)CC1CN(Cc2coc(-c3ccc(Cl)cc3)n2)CCO1 (stereo not given) | 0.35
13 | CCc1nc(CNc2ccc(F)cc2I)no1 | 3.36
14 | COc1c(CNCc2cccc(C(=O)N(C)C)c2)c(C)nn1C | -16.9
15 | O=C(O)c1c(-c2cccnc2)ncc2c1CCN(CC1CCOC1)C2 (stereo not given) | -2.55
16 | CCc1nc(CN2CCCN(c3ncnc4sccc34)CC2)no1 | 59.9
17 | CCn1ncc2c1C(COC)CN(Cc1nccs1)C2 (stereo not given) | 9.41
18 | Cc1cc(C)c(CNc2ncnc3c2cnn3C)c(=O)[nH]1 | 8.63
19 | Cc1nnc(NCc2cccc(OCc3ccccn3)c2)c(C#N)c1C | 5.93
20 | N#Cc1ccc(CN2CCN(C(=O)C3CCC3)[C@@H]3CS(=O)(=O)C[C@@H]32)cc1 | -9.78
21 | COC1CCN(C(=O)c2c(Cl)c3ccccc3n2C)CC1 | 4.39
22 | O=C1CC[C@@H]2[C@@H](CCN2C(=O)c2ccsc2)N1Cc1ccncc1 | -71.5
23 | COCCN1CC(c2cc(O)nc(NC(C)C)n2)CC1=O (stereo not given) | -39.7

Row | Structure (SMILES) | cytotoxicity at 10 µM [%]
24 | Cc1ccc2c(n1)N(CC(C)C)CCN(C(=O)Cc1ccccn1)C2 | 12.7
25 | NC(=O)CC1CCN(C(=O)c2cnc(-c3ccccc3F)s2)CC1 | -0.608
26 | COCCC(=O)N1CC2(CCN(c3ccccc3)C2)C1 | 10.3
27 | O=C1C(NCc2nnc3n2CCCC3)CCCN1c1cccc(F)c1 (stereo not given) | -9.68
28 | Cc1cc(NC(=O)CNC2CCc3nc(C(C)C)nn3C2)no1 (stereo not given) | -3.87
29 | COc1ccc(CN2C[C@@H]3OCC(=O)N(CC(N)=O)[C@@H]3C2)cc1 | -4.54
30 | Cc1occc1C(=O)Nc1cc(N2CCNC2=O)ccc1Cl | 8.56
31 | CSCC(=O)N1CCCCC1Cn1cc(C)cn1 (stereo not given) | -8.24
32 | Cc1ccc(CN2CC3(CCN(C(=O)c4cccnc4)C3)C2)o1 | -79.6
33 | Cc1cc(NC(=O)NC(C)(C)c2nc(C)c(C)s2)no1 | -1.95
34 | O=c1nc(SCc2ccc(Cl)cc2)c2c(n1CCO)CCC2 | 12.3
35 | COc1ccc(CNc2cnn(CC(F)F)c2)cc1 | -7.47
36 | O=C(c1c[nH]c2ncccc12)N(Cc1ccco1)C1CCCC1 | 2.07
37 | CCN1CC2(CC1=O)CN(Cc1cnn(C)c1)CCN(C(=O)C(C)C)C2 (stereo not given) | -15
38 | Cc1cc(C2CCCN(C(=O)COc3ccccc3F)C2)n[nH]1 (stereo not given) | 7.45
39 | COC(=O)c1cc(OCC2CCC2)cc(C(=O)N[C@@H]2CCCNC2)c1 | -3.16
40 | CCc1ncc(CN2CCC3(CCCN(CC4CCC4)C3)C2)cn1 (stereo not given) | -7.07
41 | CCN1C(=O)CC(c2cnn(C)c2)C12CCN(C(=O)c1ccc[nH]1)CC2 (stereo not given) | 8.82
42 | O=c1oc(-c2cccs2)nn1CC(O)c1ccccc1 (stereo not given) | 21.3
43 | COc1cccc2cc(CNCc3ccnc(N4CCOCC4)c3)oc12 | -8.55
44 | Cc1nn(C)c(C)c1NC(=O)CN1CCCC1c1noc(C2CC2)n1 (stereo not given) | -12.1
45 | Cc1ccc(CCNC(=O)Nc2cc(C(F)(F)F)c[nH]c2=O)o1 | -11.9

Source: ChEMBL document CHEMBL4513216, “Probing the Open Global Health Chemical Diversity Library for Multistage-Active Starting Points for Next-Generation Antimalarials” (ACS Infect Dis, 2020)
